Source: PubChem BioAssay
HCT116 PTEN-null: PTEN-deleted cell growth suppression; HCT116 PTEN-null viability, CellTiter-Glo, 60 h; stronger effect = lower value; 1.2% of 140,000 active; viability, % at 10 µM; AID 827;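 active = viability at or below a set limit, 4 SD under the median of all tested compounds, cut at about 3.7% in these data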;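 also: PTEN knockout HCT116 line with beta catenin targeted HCT116 as companion control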
Pyk2 oligo antag: antagonists of human Pyk2 oligomerization | Q293 cells, Pyk2 FERM NanoBiT luminescence; stronger effect = lower value | 0.83% of 99,000 active | z-score (the deposit names both 25 µM and 10 µM);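 active = Z-score of -3 or lower, scaled per plate to the spread of control and sample wells; inactive = z-score above -3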;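 also: negative z-score means lost luminescence so less FERM oligomerization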
bCat KO growth: beta-catenin-lacking colon tumor cell growth suppression; HCT116 beta-catenin knockout viability, CellTiter-Glo, 60 h; stronger effect = lower value; viability, % at 10 µM; 1.5% of 140,000 active; AID 818;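 active = viability at or under a set limit, the compound median less 4 SD, cut at about 6% in these data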
Lung fibro prol: blocks proliferation of human lung fibroblasts. viability, % at 10 µM. LL 47 human lung fibroblast viability, ATP luminescence; stronger effect = lower value. 1.1% of 85,000 active;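 active = viability at or below 50% in the single dose screen; inactive = viability above 50%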;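 also: compound exposure lasted 72 h before the ATP readout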
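Benchmarks: Cell-only wells, no compound | Test system: LL 47 human lung fibroblasts, passage 12 or lower | Input: 1,150 cells/well | Measured by: CellTiter-Glo luminescence measuring cellular ATP | Medium: IMEM, 15% FBS supplement | Schedule: Overnight attachment after seeding, then 72 h compound exposure at 37 °C | Doses: Compound addition at 0.1% DMSO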
H69AR growth 86K: growth inhibitors of human H69AR lung tumor cells; H69AR lung tumor viability, ATP luminescence, 72 h; stronger effect = lower value; viability, % at 10 µM; 6% of 85,000 active; AID 598;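 active = viability at or below 40%; inactive = viability above 40%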;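 also: multidrug resistant small cell line overexpressing MRP-1 efflux transporter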
HUVEC inhibit: human endothelial cell proliferation inhibition | AID 648 | HUVEC proliferation, CellTiter-Glo luminescence, 72 h; stronger effect = lower value | 1.1% of 86,000 active | viability, % at 10 µM (by protocol);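 active = viability at or below 30%; inactive = viability above 30%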
Numbers stand for hits; i = inactive; nt = no result shown. This is one part of a sample in which hits are shown more often than they occur.

SMILES	HCT116 PTEN-null	Pyk2 oligo antag	bCat KO growth	Lung fibro prol	H69AR growth 86K	HUVEC inhibit
Cc1cc(C)cc(C(=O)NCC(=O)OCC(=O)c2cc(C)n(CC(F)(F)F)c2C)c1	i	nt	i	nt	nt	nt
COc1cc(N2C(=O)NC3CC2(C)Oc2ccccc23)cc(OC)c1OC (stereo not drawn)	i	i	i	nt	nt	nt
CCOC(=O)c1c(CN2CCCCC2)n(C)c2cc(Br)c(OC)cc12	i	i	i	i	i	i
COc1ccc(N(CC(=O)N2CCc3ccccc3C2)S(=O)(=O)c2c(C)nn(C)c2C)cc1	i	nt	i	i	i	i
CCOC(=O)Cn1c(=O)oc2cc(S(=O)(=O)N3CCc4ccccc43)ccc21	i	nt	i	i	i	i
CCOC(=O)[C@@H]1C(c2c(OC)cc(OC)cc2OC)=NO[C@@H]1C(=O)OCC	i	nt	i	nt	nt	nt
N#Cc1c(NC(=O)CSc2n[nH]c(N)n2)oc(-c2ccccc2)c1-c1ccccc1	i	-3.4	i	i	i	i
CCC(C(=O)NC(C)(C)C)N(C(=O)Cn1nnc(-c2cccs2)n1)c1cnc2ccccc2c1 (stereo not drawn)	i	i	i	i	i	i
CC(NC(=O)c1cc(-c2ccc3c(c2)OCO3)nc2ccccc12)C(C)(C)C (stereo not drawn)	i	i	i	i	16	i
Cc1ccc2nc(N/N=C\c3ccc([N+](=O)[O-])o3)nc(-c3ccccc3)c2c1	3.0	-4	2.1	i	13	i
CC1CCc2sc3c(c2C1)c1ncnn1c(=O)n3CC(=O)c1ccc(Br)cc1 (stereo not drawn)	nt	i	nt	i	i	i
CCOC(=O)c1c(-c2ccc(C)o2)csc1NC(=O)CSc1nncs1	i	i	i	i	30.7	i
O=C(N1CCOCC1)N1CCCN(C(=O)N2CCOCC2)CC1	i	i	i	i	36	i
COc1ccccc1NC(=O)N(Cc1ccco1)Cc1cc2ccc(C)c(C)c2[nH]c1=O	i	i	i	i	17	i
O=[N+]([O-])c1ccc(/C=N/Nc2nc(-c3ccccc3)c3cc(Br)ccc3n2)o1	1.4	i	1.7	nt	nt	nt
CCN(c1ccccc1)S(=O)(=O)c1ccc(F)cc1C	i	i	i	i	i	i
COC(=O)c1[nH]c2c(c1C)C(=O)CC(c1cccs1)C2 (stereo not drawn)	i	i	i	47	34	i
CCOC(=O)C(CC)(CC)/C(C)=N/NC(=O)CC#N	i	i	i	i	i	i
COCCCNCCCOc1ccc(Cl)cc1C(C)(C)C	3.1	nt	4.0	nt	nt	nt
CN(CC(=O)Nc1ccccc1C(=O)N1CCCC1)S(=O)(=O)c1ccc(Cl)cc1	i	i	i	i	i	i
CCN(CC)S(=O)(=O)c1cccc(NC(=O)Nc2cccc(C(F)(F)F)c2)c1	3.2	i	4.2	nt	nt	nt
Cc1sc2ncnc(Sc3ccccc3C(=O)Nc3ccccc3Cl)c2c1C	i	nt	i	nt	nt	nt
CSc1nsc(/C=C/Nc2ccc(Cl)cc2)c1C#N	i	i	i	nt	nt	nt
O=c1[nH][nH]c(-c2ccccc2O)c1C(C[N+](=O)[O-])c1cccc(Cl)c1 (stereo not drawn)	i	nt	5.9	nt	nt	nt
Cc1[nH]c2ccccc2c1SCCN	nt	nt	nt	i	35	i
SMILES	HCT116 PTEN-null	Pyk2 oligo antag	bCat KO growth	Lung fibro prol	H69AR growth 86K	HUVEC inhibit
CN1CCN(C2=Cc3ccccc3Sc3cc(F)c(F)cc32)CC1	i	i	i	i	7.1	6.7
Cc1cc(-c2nn3c(-c4ccccc4)nnc3s2)c2ccccc2n1	i	i	i	i	i	i
CCc1cc2cc3c(cc2nc1SCC(=O)N1CCN(C(=O)c2ccco2)CC1)OCO3	i	i	i	i	i	i
Cc1cc(C)c2nc(C(F)(F)F)nc(N3CCN(C(=O)c4ccco4)CC3)c2c1	i	i	i	i	i	i
Cc1ccc(N(CC(=O)Nc2ccccc2-c2ccccc2)S(=O)(=O)c2ccccc2)cc1	i	-3.9	i	nt	nt	nt
O=C(CCC(=O)Nc1ccccc1)NNC(=O)C(c1ccccc1)c1ccccc1	i	nt	i	nt	nt	nt
O=C(OCCN1CCCCC1)c1ccccc1Cl	i	i	i	i	i	i
O=S(=O)(Nc1cc(Sc2cccc3cccnc23)c(O)c2ccccc12)c1ccc(F)cc1	1.4	nt	1.3	nt	nt	nt
CCOC(=O)N1CCN(c2cc3[nH]c(=S)[nH]c3cc2F)CC1	i	i	i	i	i	i
Cc1oc(-c2ccc(Cl)cc2)nc1CN1CCC(C(=O)N2CCc3ccccc3C2)CC1	i	nt	i	i	1.3	i
CN1CCN(C(=O)c2ccc(COc3ccc(Cl)cc3Cl)cc2)CC1	i	i	i	i	i	13
CCN(CC)c1ccc(/C=N/NC(=O)Cc2cccs2)c(O)c1	i	nt	5.2	nt	nt	nt
CC(C)c1ccc(N2C(=O)CC(Sc3ncn[nH]3)C2=O)cc1 (stereo not drawn)	i	i	i	i	i	i
CNC(=O)c1c(O)c2cccc3c2n(c1=O)CC3	nt	i	nt	i	i	i
O=C(Nc1ccc2nc(-c3ccco3)c(-c3ccco3)nc2c1)NC1CC1	i	i	i	i	i	i
O=[N+]([O-])c1ccc(/C=N/NC(=S)Nc2ccccc2)o1	i	nt	i	nt	nt	nt
CCOC(=O)c1[nH]c2ccc(F)cc2c1NC(=O)C(C)N1CCc2cc(OC)c(OC)cc2C1 (stereo not drawn)	i	i	i	i	2.4	i
Nc1nc(-c2ccccc2)nc2sc3c(c12)CCCC3	i	nt	i	nt	nt	nt
Cc1ccc(CNc2ccc(S(=O)(=O)N3CCOCC3)cc2[N+](=O)[O-])cc1	i	nt	i	nt	nt	nt
O=C(Nc1ccccc1)c1ccc(NCc2ccco2)c(S(=O)(=O)N2CCOCC2)c1	i	i	i	i	39	i
Oc1ccc2ccccc2c1N=Nc1ccccn1	2.6	i	2.4	nt	nt	nt
CN1CCN(c2ccc(NC(=O)c3cccc(OCc4ccccc4)c3)cc2)CC1	i	i	2.6	i	32	3.5
O=C(Nc1cccc(Cl)c1)C1=Cc2cc(Cl)ccc2OC1	i	i	i	i	i	i
O=C(O)CCCNC(=O)c1cccc(C(=O)NCCCC(=O)O)n1	i	i	i	nt	nt	nt
COCCCN1C(=O)c2[nH]nc(-c3ccccc3O)c2C1c1cccc(Cl)c1 (stereo not drawn)	i	-3	i	i	2.9	i
SMILES	HCT116 PTEN-null	Pyk2 oligo antag	bCat KO growth	Lung fibro prol	H69AR growth 86K	HUVEC inhibit
O=C(Nc1nnc(-c2ccccc2Cl)o1)c1cc2cc([N+](=O)[O-])ccc2s1	i	nt	i	nt	nt	nt
Cc1noc2ncnc(Sc3ccccc3Cl)c12	i	i	i	i	2.0	18.5
CC(C)(C)NS(=O)(=O)c1ccc2nc(NC(=O)Cc3cccs3)sc2c1	i	i	i	i	28	i
Cn1cccc1Cc1nnc(SCC(=O)Nc2ccc(Cl)cc2)n1-c1ccc(F)cc1	i	nt	i	i	i	i
CCCn1c(=NC(=O)c2ccc3c(c2)OCO3)c(C#N)cc2c(=O)n3cccc(C)c3nc21	nt	nt	nt	i	38	i
CN(C)S(=O)(=O)c1ccc(S(=O)(=O)NC2CCOC(C)(C)C2)cc1 (stereo not drawn)	i	i	i	i	i	i
O=C(OCn1ncc(Cl)c(Cl)c1=O)c1ccccc1Cl	i	i	3.9	nt	nt	nt
COc1ccc(C)cc1Nc1cc(C)nc2nc(C)nn12	i	nt	i	i	25	i
